The sample as a whole holds a higher share of hits than the screen did.
ERp5 inh: inhibitors of human ERp5; Q15084; ERp5 insulin aggregation, absorbance 650 nm, 90 min; inhibition, % at 9.99 µM; hit rate 0.05% among 350,000;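 active means mean replicate inhibition above about 25%, with every replicate also reaching it, limit read from the data, passing the limit was not always enough; inconclusive means only one of those two criteria met; inactive means neither criterion met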
PDI turbidity: blocks human protein disulfide isomerase activity. P07237. PDI insulin aggregation turbidity, A650, 90 min. inhibition, % at 10 µM. hit rate 0.052% among 350,000. AID 588391;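 active means mean inhibition across replicates of 30% or more, whatever share of single replicates reach that level; inconclusive means mean inhibition below 30% while every single replicate reaches 30%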
Target sequence (P07237 whole entry, looked up): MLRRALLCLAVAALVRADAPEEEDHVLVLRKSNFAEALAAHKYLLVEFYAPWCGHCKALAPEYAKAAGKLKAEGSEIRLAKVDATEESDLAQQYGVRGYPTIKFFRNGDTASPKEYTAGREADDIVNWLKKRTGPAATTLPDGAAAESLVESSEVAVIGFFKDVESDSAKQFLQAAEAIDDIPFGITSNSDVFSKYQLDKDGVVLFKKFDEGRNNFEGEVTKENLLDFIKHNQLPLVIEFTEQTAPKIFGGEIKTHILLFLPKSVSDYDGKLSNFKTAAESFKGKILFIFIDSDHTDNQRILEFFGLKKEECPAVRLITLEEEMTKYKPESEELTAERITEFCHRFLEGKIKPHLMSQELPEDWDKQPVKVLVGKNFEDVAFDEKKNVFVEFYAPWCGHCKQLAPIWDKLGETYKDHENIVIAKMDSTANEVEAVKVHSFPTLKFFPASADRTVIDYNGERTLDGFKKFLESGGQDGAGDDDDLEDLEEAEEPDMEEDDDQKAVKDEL
ERAP1 inh: ERAP1 (human) enzyme inhibition; hit rate 0.15% among 340,000; Q9NZ08; inhibition, % at 10.7 µM; recombinant ERAP1, Leu-AMC fluorescence, 60 min;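 active means mean replicate inhibition of at least 30%, or all replicates individually reaching that 30% level; inactive means mean below 30% and not every replicate reaching it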
FGF22 binding: FGF22 (human) thermal shift binding; Q9HCT0; recombinant FGF22 thermal shift, SYPRO orange fluorescence; percent of sucrose octasulfate shift, DMSO zero; activity (Tm shift, normalised), % at 9.99 µM; hit rate 1.5% among 340,000; AID 651658;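 active means mean Tm shift, scaled 0 neutral to 100 positive control, at about 1.3% or above, every replicate too, limit read from the data; inconclusive means no clear call, values can overlap the other calls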
S100A4 MyoIIA: blocks human S100A4 binding to myosin IIA peptide | inhibition, % at 10.7 µM | P26447 | S100A4/TAMRA-MyoIIA peptide fluorescence polarization | hit rate 0.14% among 360,000;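 active means mean inhibition of at least 70% across replicates, with every replicate also reaching that level; inconclusive means mean inhibition reaches 70% but some replicates fall short; inactive means mean inhibition below 70%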
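incubation = readout 5 min after mixing, signal stable up to 60 min | system = S100A4 monomer protein | buffer or medium = HEPES pH 7.2 with CaCl2, KCl, NaCl, DTT, Triton | benchmarks = neutral control DMSO, positive control TFP | also added = fluorescent myosin IIA peptide, 5 nM | compound dosing = one concentration per compound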
Each line names hits and unclear results; the compound was inactive in the other large screens.

C[C@@H]1CCCCO[C@@H](CN(C)S(=O)(=O)c2ccccc2)[C@H](C)CN([C@H](C)CO)C(=O)c2cc(NC(=O)CCCN(C)C)ccc2O1	none (no result: PDI turbidity)
N#Cc1c(Nc2ccc(F)cc2)sc(C(=O)c2ccccc2)c1N	FGF22 binding 43
Cn1cc2cc(NC(N)=S)ccc2n1	none
CC1CCCC(NC(=O)COC(=O)CCC(=O)c2ccc(F)cc2)C1C (configuration not stated)	FGF22 binding 44
CO[C@H]1CN(C)C(=O)c2cc(NC(C)=O)ccc2OC[C@H](C)N(Cc2ccc(F)cc2)C[C@@H]1C	none (no result: PDI turbidity)
COc1ccc(C[C@@H]2CN3C(=NC[C@@H]3Cc3ccc(O)cc3)N2C[C@H](C)NC(=O)CCC2CCCCC2)cc1	PDI turbidity 40.4 (no result: ERp5 inh, ERAP1 inh, FGF22 binding, S100A4 MyoIIA)
CS(=O)(=O)c1cccc(-c2csc(N3CCC(C(N)=O)CC3)n2)c1	FGF22 binding 43
COc1ccc(S(=O)(=O)N[C@H]2C=C[C@@H](CC(=O)NCCc3ccccc3)O[C@@H]2CO)cc1	none (no result: PDI turbidity)
C[C@@H]1CN([C@H](C)CO)C(=O)Cc2cc(NC(=O)Cc3cn(C)c4ccccc34)ccc2O[C@H]1CN(C)S(=O)(=O)c1cn(C)cn1	none (no result: PDI turbidity)
O=c1c2ccccc2sn1-c1ccccc1	none (no result: ERp5 inh, ERAP1 inh, FGF22 binding, S100A4 MyoIIA)
CCOC(=O)N1CCN(C(=S)Nc2cc(S(=O)(=O)N3CCOCC3)ccc2Cl)CC1	FGF22 binding 45
COC1=C(Nc2ccccc2)C(=O)C(OC)=C(Nc2ccccc2)C1=O	FGF22 binding 44
Cc1n[nH]c(C)c1CCCCOc1ccccc1	FGF22 binding 43.9
CCN(CC)S(=O)(=O)c1cccc2cccnc12	none (no result: ERp5 inh, ERAP1 inh, FGF22 binding, S100A4 MyoIIA)
O=C(Cc1c[nH]c2ccccc12)NCc1ccco1	FGF22 binding 43
Nc1ccc(NC(=O)Nc2ccc(N)cc2)cc1	none
O=C(CCNC(=O)C1CCN(S(=O)(=O)c2ccccc2)CC1)NCc1cccnc1	FGF22 binding 43
C[C@@H]1CCCCO[C@@H](CN(C)S(=O)(=O)c2ccccc2)[C@@H](C)CN([C@@H](C)CO)C(=O)c2cc(NC(=O)CCCN(C)C)ccc2O1	S100A4 MyoIIA 151 (no result: PDI turbidity)
O=S(=O)(NCc1ccccn1)c1cc(C(F)(F)F)ccc1Cl	FGF22 binding 43
Nc1nc2c(ncn2[C@@H]2O[C@H](CNC(=O)[C@H](N)C3CCCCC3)[C@@H](O)[C@H]2O)c(=O)[nH]1	none (no result: PDI turbidity)
CC(C)(C)c1ccc(OCCCC(=O)Nc2ccc(S(N)(=O)=O)cc2)cc1	FGF22 binding 44
COC(=O)c1ccc(COc2ccccc2/C=C(\C#N)C(=O)Nc2ccc(C)cc2C)cc1	ERAP1 inh 37
COCCSc1nnc(NC(=O)c2ccco2)s1	none
Cc1c(NC(=O)COC(=O)c2ncc(Cl)c(Cl)c2Cl)c(=O)n(-c2ccccc2)n1C	none
CN(C)N1C(N)=C(C#N)C(c2ccccc2)C2=C1CCCC2=O (configuration not stated)	FGF22 binding 43
O=C(O/N=C1\CCS(=O)(=O)c2sccc21)C1CC1	none
CCN(CC)C(=O)c1sc(NC(=O)C(C)C)c(C#N)c1C	FGF22 binding 44
CC(=O)c1c(C)[nH]c(C(=O)Nc2cc(F)ccc2C)c1C	FGF22 binding 43.1
CCOC(=O)C1(C)/C(=N/Nc2ccccc2)C(=O)C(=O)N1c1ccccc1 (configuration not stated)	none (no result: ERp5 inh, ERAP1 inh, FGF22 binding, S100A4 MyoIIA)
NC(=O)NC(=O)COC(=O)CC12CC3CC(CC(C3)C1)C2	FGF22 binding 44
Cc1ccc(S(=O)(=O)N2C[C@H](O)COC[C@@H]3O[C@H](CC(=O)NCc4ccc(Cl)c(Cl)c4)CC[C@H]32)cc1	none (no result: PDI turbidity)
COc1ccc(NC(=O)N(C)C[C@H]2OCCCC[C@H](C)Oc3ccc(NS(C)(=O)=O)cc3C(=O)N([C@@H](C)CO)C[C@H]2C)cc1	none (no result: PDI turbidity)
CCOCCCNc1nc2nc3ccc(C)cn3c(=O)c2cc1C(=O)NCC1CCCO1 (configuration not stated)	ERAP1 inh 57
CCCCn1nc(CC(=O)O)c2ccccc2c1=O	none (no result: ERp5 inh, ERAP1 inh, FGF22 binding, S100A4 MyoIIA)
CN1C(=O)c2cc(NC(=O)c3cccc(Cl)c3)ccc2OC[C@H]2O[C@@H](CC(=O)NC3CCCCC3)CC[C@@H]21	none (no result: ERp5 inh, PDI turbidity)
C[C@@H]1CCCCO[C@@H](CN(C)S(=O)(=O)c2ccc(Cl)cc2)[C@H](C)CN([C@@H](C)CO)C(=O)c2cc(NS(=O)(=O)c3ccc(Cl)cc3)ccc2O1	none (no result: ERp5 inh, PDI turbidity, ERAP1 inh, S100A4 MyoIIA)
CC1=CC(C)C(=O)N(CCN2CCOCC2)C(C)=C1 (configuration not stated)	FGF22 binding 43.4
CSc1ncccc1C(=O)OCC(=O)Nc1ccc(N2CCOCC2)cc1	none
CCn1nc(CC(=O)O)c2ccccc2c1=O	FGF22 binding 44

Compound activity deposited in PubChem by Broad Institute.
